ARFGAP1 inhibitor: rat ARFGAP1 inhibition | Q62848 | Arfgap1-stimulated ARF1 GTP hydrolysis, GDP FP detection | inhibition, % at 16.5 µM | 360,000 tested, 0.26% active | AID 651572;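 active = inhibition above a per-plate limit, mean inhibition of low control wells plus 3 SD, cut at about 25% in these data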;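 also: 0% = DMSO wells with enzyme and 100% = wells lacking Arfgap1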
Target sequence (Q62848 1-136 limits assumed): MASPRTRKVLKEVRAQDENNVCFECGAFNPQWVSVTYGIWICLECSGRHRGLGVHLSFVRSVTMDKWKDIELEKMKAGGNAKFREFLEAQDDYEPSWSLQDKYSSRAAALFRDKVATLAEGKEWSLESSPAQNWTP
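Assay system: purified rat His6-Arfgap1 residues 1-136 (GAP domain); Reagent: human Δ17 ARF1 bound to GTP; Dosing: 16.5 µM single point, 1.26% DMSO; Times: GTP hydrolysis reaction 2 h at 25 °C; Signal: FP, GDP Alexa 633 tracer displaced from anti-GDP antibody, 620/688 nm; Measure: % inhibition from polarization.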
APOBEC3A inh: human APOBEC3A DNA deaminase inhibition. P31941. recombinant A3A, FAM/TAMRA ssDNA deamination fluorescence. inhibition, % at 20 µM. 330,000 tested, 0.41% active;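 active = at least 40% inhibition at 20 µM here, with at most 30% in a related deaminase screen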;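 also: plate controls were A3A with DMSO for no effect and wells lacking A3A enzyme for full effect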
Target sequence (P31941 whole entry, looked up): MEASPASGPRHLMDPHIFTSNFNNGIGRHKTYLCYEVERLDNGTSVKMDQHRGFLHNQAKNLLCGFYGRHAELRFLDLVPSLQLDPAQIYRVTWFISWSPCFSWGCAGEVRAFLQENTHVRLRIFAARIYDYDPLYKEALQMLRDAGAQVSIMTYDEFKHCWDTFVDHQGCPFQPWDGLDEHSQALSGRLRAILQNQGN
APOBEC3G inh: APOBEC3G (human) deaminase inhibition | Q9HC16 | recombinant A3G, ssDNA deamination FAM/TAMRA fluorescence | inhibition, % at 20 µM | 330,000 tested, 0.28% active | AID 493012;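 active = inhibition of at least 40% at 20 µM, with no more than 30% in the related APOBEC3A deaminase screen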;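 also: plate controls were DMSO wells with A3G for no effect and wells lacking A3G enzyme for full effect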
SUMO Mot1 rescue: inhibitors of SUMOylation pathway: yeast Mot1-301 growth rescue. 320,000 tested, 1% active. growth rescue, % at 18.8 µM. S. cerevisiae Mot1-301 growth rescue, ATP luminescence, 38.5C; percent above DMSO median, 100 means doubled;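 active = every valid replicate shows activation above 250% relative to neutral control wells; inactive = the rest, any valid replicate at or below 250%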;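 also: OY570 slx delta 5 strain wells were the positive control but not used for scaling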
ASAP1 GAP inh: ASAP1 ArfGAP inhibition; Q9ULH1; ASAP1-stimulated ARF1 GTP hydrolysis, GDP FP detection; inhibition, % at 16.5 µM; 360,000 tested, 0.19% active; in the data active = inhibition above about 25%;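 also: 0% = vehicle with enzyme and substrate and 100% = no enzyme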
Statin myotox sup: suppressors of simvastatin-induced myotoxicity in C2C12 myotubes; ATP luminescence, 48 h; scaled: DMSO 0, geranylgeraniol control 100; rescue of ATP level, % at 7.49 µM; 330,000 tested, 0.78% active; AID 602340;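 active = mean ATP rescue above about 67%, or every replicate alone reaching that limit, limit read from the data, passing the limit was not always enough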;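 also: myotubes were challenged with 10 µM simvastatin during compound exposure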
A3A conf: confirmation of human APOBEC3A DNA deaminase inhibitors. shares compounds with APOBEC3A inh. recombinant A3A, ssDNA deaminase UDG fluorescence assay. inhibition, % at 20 µM. 1,400 tested, 63% active. AID 493151;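 active = inhibition reaching a set limit, 80% of the first screen's cutoff, at 20 µM in any replicate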;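 also: plate controls were DMSO wells with A3A for no effect and wells lacking A3A enzyme for full effect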
UDG A3A counter: UDG inhibition in APOBEC3A counter-screen. shares compounds with APOBEC3A inh. UDG counterscreen, FAM/TAMRA uracil oligo fluorescence. inhibition, % at 20 µM. 1,000 tested, under 10 active; call rule not given here
Starred values were filed as active, the others as inactive; . = no result shown. Rows were chosen to be rich in hits. Some 2.1% of all compounds tested hit in one or more screens of this group.

SMILES	ARFGAP1 inhibitor	APOBEC3A inh	APOBEC3G inh	SUMO Mot1 rescue	ASAP1 GAP inh	Statin myotox sup	A3A conf	UDG A3A counter
C/C(=N\Nc1ccc(Cl)c(C(=O)O)c1)c1cccs1	13.7	41.5*	15.6	-0.7	0.9	.	23.0	.
CCCc1n(CC(O)COC2CCCCC2)c2ccccc2[n+]1C (centres undefined)	8.6	56.3*	12.5	.	3.7	-12.6	76.1*	1.3
COc1ccc(CCCC(=O)NCCc2ccccc2)c(C)c1	6.7	40.8*	6.5	77.4	2.3	10.5	11.7	.
Cc1noc(C)c1CSCC(=O)Nc1nc2ccc(S(C)(=O)=O)cc2s1	8.7	44.3*	2.1	-3.6	7.6	-5.2	14.8	.
Cc1ccc(NC(=O)CN(C)C(=O)c2cccc(S(=O)(=O)NCc3ccccc3)c2)cc1	-2.8	0.6	-11.0	-0.4	16.7	-20.5	.	.
CCC(=O)c1ccc(OCC(=O)NC2CCCC2)cc1	-12.8	-0.3	-11.7	114.8	3.9	-4.4	.	.
CC(C)NC(=O)NCC[C@H]1CC[C@H](NC(=O)Nc2ccccc2)[C@H](CO)O1	.	.	.	.	.	-4.5	.	.
CC(C)c1ccc(NC(=O)CN(Cc2ccccc2)S(C)(=O)=O)cc1	1.4	2.2	3.0	39.0	1.6	9.7	.	.
Cc1cc(-c2ccccc2)nc2c(Br)c(C(=O)O)nn12	.	42.2*	22.7	5.3	.	.	40.1*	-1.9
CN1CCN(c2ccc(Cl)cc2NC(=O)CC2OC(=O)c3ccccc32)CC1 (centres undefined)	10.8	95.5*	28.7	215.0	-5.4	-10.4	69.1*	-2.2
COc1ccccc1OC(C)C(=O)N1CCC(Cc2ccccc2)CC1 (centres undefined)	-1.3	55.4*	5.0	6.3	2.8	16.5	46.7*	-2.4
CC(C)Cc1nnc(NC(=O)Nc2ccccc2)s1	-6.8	70.2*	-4.4	-8.8	-3.6	-0.1	0.8	3.9
CN(C)C(=O)C[C@@H]1C[C@H]2c3cc(NC(=O)NC4CCCCC4)ccc3O[C@H]2[C@@H](CO)O1	.	.	.	.	.	3.7	.	.
COc1cccc(C(=O)N/N=C/c2ccc(Oc3ccc([N+](=O)[O-])cn3)c(OC)c2)c1	10.2	59.2*	19.2	-0.6	0.4	.	61.6*	-2.4
COc1cc(C(N)=O)cc(Br)c1OC	4.2	43.9*	17.0	-2.8	11.1	.	47.4*	1.2
CN1[C@@H]2c3ccc(C4=CCCCC4)c(=O)n3C[C@H]1[C@H](CO)[C@H]2C(=O)NCc1cccc(F)c1	.	.	.	.	.	16.9	.	.
O=C(C[C@@H]1C=C[C@@H](NC(=O)C2CC2)[C@H](CO)O1)NC1CCC1	.	.	.	.	.	4.8	.	.
O=C(N[C@@H]1CC[C@@H](CCNC(=O)C2CCCCC2)O[C@H]1CO)c1ccncc1	.	.	.	.	.	-12.2	.	.
O=C(NC1CCC1)[C@@H]1[C@@H](CO)[C@@H]2Cn3c(ccc(-c4ccccc4)c3=O)[C@@H]2N1CCc1ccccc1	.	.	.	.	.	22.6	.	.
CCc1nn(CCCC(=O)N2CCC(C)CC2)c(=O)c2cc3occc3n12	15.0	40.2*	-1.9	-1.1	7.0	41.4	-6.9	-1.2
COc1ccc(-c2csc(N(CCCN(C)C)C(=O)c3ccccc3C)n2)cc1	3.6	-5.4	30.7	9.0	6.3	15.9	.	.
CCCCN1C(=O)C(O)=C(C(C)=O)C1c1ccc(OC)cc1OC (centres undefined)	-5.8	1.1	-9.8	83.1	-3.0	3.3	.	.
CCn1cc(-c2cc(C(F)(F)F)n3nc(C(=O)O)cc3n2)c(C)n1	8.0	54.1*	-11.5	-1.5	-1.6	.	29.5*	-32.3
C[C@H]1CN([C@@H](C)CO)C(=O)c2cc(C#Cc3cccnc3)cnc2O[C@H]1CN(C)C(=O)CC1CC1	.	.	.	.	.	3.2	.	.

Bioassay records as filed in PubChem.
